Assay [1] has as its target T1, Prostaglandin G/H synthase 1 (Homo sapiens, UniProt P23219). Briefly: The inhibitory activity against cyclooxygenase Prostaglandin G/H synthase 1 measured as TXB2 production after blood coagulation using human Whole blood assay: NI means no inhibition. In a few lines:
(§1)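 Human whole blood; COX-1 activity read as TXB2 produced during blood coagulation. Each drug run in triplicate over 100 to 0.01 μM. IC50 calculated from the concentration series. No inhibition at 100 μM recorded as ni.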

Assay [2] deals with Rattus norvegicus. Nature of the assay: The percentage growth of paw after injection of carrageneen at a dose of 30 mg/kg dose. The format is functional. In a few lines: (§2)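 Wistar rats (250 g) given drug intraperitoneally, 10 or 30 mg/kg, from a 10 mg/mL DMSO solution. After 1 h, 0.1 mL 1% lambda carrageenan was injected into the right hind paw plantar region. At 3 h, rats were euthanized with nembutal (100 mg/kg) and paws cut at the ankle. Swelling was taken as % weight increase over the control paw. Mean ± SD, n = 6.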

For assay [3], the system named is Rattus norvegicus. Nature of the assay: The percentage growth of paw after injection of carrageneen at a dose of 10 mg/kg dose. In kind it is functional. In a few lines:
as §2

Assay [4] deals with Rattus norvegicus. Nature of the assay: The percentage growth of paw after injection of carrageneen at a dose of 30 mg/kg dose; Toxic. In kind it is functional, organism-based. Further details: dose 30 mg/kg. In a few lines:
as §2

Assay [5] has as its target T1, Prostaglandin G/H synthase 1. Briefly: The inhibitory activity against Prostaglandin G/H synthase 1 measured as TXB2 production after blood coagulation using human Whole blood assay.
Assay [6] has as its target T2, Prostaglandin G/H synthase 2 (Homo sapiens, UniProt P35354).
T2 sequence (P35354 whole entry): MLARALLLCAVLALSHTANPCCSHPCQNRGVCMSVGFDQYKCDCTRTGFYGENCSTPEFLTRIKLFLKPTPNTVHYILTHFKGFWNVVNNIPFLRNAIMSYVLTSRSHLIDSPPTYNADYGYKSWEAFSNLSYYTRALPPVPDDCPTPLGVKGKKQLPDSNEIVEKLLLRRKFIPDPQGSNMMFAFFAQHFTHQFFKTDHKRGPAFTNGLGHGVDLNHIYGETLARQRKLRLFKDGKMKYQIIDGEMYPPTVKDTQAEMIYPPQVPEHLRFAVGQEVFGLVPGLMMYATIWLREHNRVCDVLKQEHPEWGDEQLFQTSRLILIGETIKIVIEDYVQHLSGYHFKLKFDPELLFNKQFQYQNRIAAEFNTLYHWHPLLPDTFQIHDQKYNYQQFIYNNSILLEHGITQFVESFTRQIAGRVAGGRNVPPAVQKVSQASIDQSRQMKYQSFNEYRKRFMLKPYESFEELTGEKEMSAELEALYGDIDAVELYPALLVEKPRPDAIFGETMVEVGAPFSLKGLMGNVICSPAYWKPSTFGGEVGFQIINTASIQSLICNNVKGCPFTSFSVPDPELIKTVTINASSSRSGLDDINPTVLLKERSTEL
Nature of the assay: The inhibitory activity against cyclooxygenase Prostaglandin G/H synthase 2 (COX-2) measured as PGE-2 production after stimulation by lipopolysaccharide (LPS) using human Whole blood assay.

In assay [7] the target is T1, Prostaglandin G/H synthase 1. Nature of the assay: The inhibitory activity against Prostaglandin G/H synthase 1 measured as TXB2 production after blood coagulation using human Whole blood assay: NI means no inhibition. In a few lines: as §1
Assay [8] deals with T3, Prostaglandin G/H synthase 2 (Homo sapiens) (UniProt P35354).
T3 sequence (whole entry): T2 sequence (P35354 whole entry)
Briefly: The inhibitory activity against cyclooxygenase Prostaglandin G/H synthase 2 (COX-2) measured as PGE-2 production after stimulation by lipopolysaccharide (LPS) using human Whole blood assay:NI means no inhibition.

SMILES strings stand for the structures. Calls of active or inactive are those of the source. No cut-off for these calls is given here.

T1 sequence (P23219 whole entry): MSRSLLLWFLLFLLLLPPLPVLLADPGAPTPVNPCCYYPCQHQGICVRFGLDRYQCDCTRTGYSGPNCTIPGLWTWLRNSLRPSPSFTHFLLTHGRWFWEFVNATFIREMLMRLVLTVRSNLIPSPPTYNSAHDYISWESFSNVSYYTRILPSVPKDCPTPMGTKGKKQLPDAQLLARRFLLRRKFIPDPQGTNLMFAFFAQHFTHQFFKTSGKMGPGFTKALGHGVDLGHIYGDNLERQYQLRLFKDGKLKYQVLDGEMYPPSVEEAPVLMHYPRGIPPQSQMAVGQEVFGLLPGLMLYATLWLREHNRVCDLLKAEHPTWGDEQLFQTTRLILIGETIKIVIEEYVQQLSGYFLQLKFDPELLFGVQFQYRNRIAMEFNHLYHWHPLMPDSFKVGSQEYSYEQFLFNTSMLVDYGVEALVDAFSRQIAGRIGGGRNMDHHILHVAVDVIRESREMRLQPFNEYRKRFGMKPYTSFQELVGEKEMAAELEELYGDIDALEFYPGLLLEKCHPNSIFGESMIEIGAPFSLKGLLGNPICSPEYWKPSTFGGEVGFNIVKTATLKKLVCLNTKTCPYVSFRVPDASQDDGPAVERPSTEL

In the case of `CN(c1ccc([N+](=O)[O-])cc1Oc1ccccc1)S(C)(=O)=O`, the NI result in assay [1] was “inactive”. The values for the Growth in the assay with Rattus norvegicus [2] and in the assay on Rattus norvegicus [3] were 65.6% and 84.6%, respectively.

Consider `CS(=O)(=O)Nc1ccc([N+](=O)[O-])cc1Oc1ccccc1` [NIMESULIDE], for which the Growth with Rattus norvegicus [2] is reported as 54%; in the assay with Rattus norvegicus [3] it was 58%.

Take `O=S(=O)(Nc1ccncc1Oc1ccccc1)C(F)(F)F`: the Growth with Rattus norvegicus [2] stood at 54.1%; in the assay with Rattus norvegicus [3], 74.7%.

Broadly, the IC50 is the concentration that inhibits the measured activity by half. A higher IC50 goes with a need for much substance. Regarding `CS(=O)(=O)Nc1ccncc1Oc1ccccc1`, the Growth result with Rattus norvegicus [4] is “Toxic”. Moreover, the IC50 stood at 4.9 µM in assay [5] and 37.5 µM in assay [6].

As to `CS(=O)(=O)Nc1cccnc1Oc1ccccc1`, the inhibition entry in assay [7] and in assay [8] was “inactive” each time.

The values are drawn from ChEMBL document CHEMBL1135651 (J Med Chem, 2002).
